Reference: ChEMBL document CHEMBL1155331, “Synthesis and SAR of a novel positive allosteric modulator (PAM) of the metabotropic glutamate receptor 4 (mGluR4)” (Bioorg Med Chem Lett, 2009)

Experiments:
[1] = molecular target: T1, Metabotropic glutamate receptor 4 (Homo sapiens, UniProt Q14833); assay: Allosteric modulator activity at human mGlu4 receptor expressed in CHO cells coexpressing Gqi5 assessed as effect on calcium flux; format: functional, cell-based
[2] = molecular target: T1, Metabotropic glutamate receptor 4; assay: Allosteric modulator activity at human mGlu4 receptor expressed in CHO cells coexpressing Gqi5 assessed as effect on calcium flux in relative to glutamate; format: functional, cell-based
Procedure, shortened: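 hmGluR4/Gqi5 stably transfected CHO cells, 30,000/well, grown overnight at 37 °C, 5% CO2; loaded with 1 μM Fluo-4 AM for 45 min at 37 °C in HBSS/20 mM HEPES/2.5 mM probenecid. Baseline fluorescence read (ex 470, em 540 nm); compound preincubated ~2.5 min, then glutamate EC20, then EC80 2 min later. Ca2+ flux read; 10-point 1:3 concentration-response curves.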

T1 sequence (Q14833 whole entry): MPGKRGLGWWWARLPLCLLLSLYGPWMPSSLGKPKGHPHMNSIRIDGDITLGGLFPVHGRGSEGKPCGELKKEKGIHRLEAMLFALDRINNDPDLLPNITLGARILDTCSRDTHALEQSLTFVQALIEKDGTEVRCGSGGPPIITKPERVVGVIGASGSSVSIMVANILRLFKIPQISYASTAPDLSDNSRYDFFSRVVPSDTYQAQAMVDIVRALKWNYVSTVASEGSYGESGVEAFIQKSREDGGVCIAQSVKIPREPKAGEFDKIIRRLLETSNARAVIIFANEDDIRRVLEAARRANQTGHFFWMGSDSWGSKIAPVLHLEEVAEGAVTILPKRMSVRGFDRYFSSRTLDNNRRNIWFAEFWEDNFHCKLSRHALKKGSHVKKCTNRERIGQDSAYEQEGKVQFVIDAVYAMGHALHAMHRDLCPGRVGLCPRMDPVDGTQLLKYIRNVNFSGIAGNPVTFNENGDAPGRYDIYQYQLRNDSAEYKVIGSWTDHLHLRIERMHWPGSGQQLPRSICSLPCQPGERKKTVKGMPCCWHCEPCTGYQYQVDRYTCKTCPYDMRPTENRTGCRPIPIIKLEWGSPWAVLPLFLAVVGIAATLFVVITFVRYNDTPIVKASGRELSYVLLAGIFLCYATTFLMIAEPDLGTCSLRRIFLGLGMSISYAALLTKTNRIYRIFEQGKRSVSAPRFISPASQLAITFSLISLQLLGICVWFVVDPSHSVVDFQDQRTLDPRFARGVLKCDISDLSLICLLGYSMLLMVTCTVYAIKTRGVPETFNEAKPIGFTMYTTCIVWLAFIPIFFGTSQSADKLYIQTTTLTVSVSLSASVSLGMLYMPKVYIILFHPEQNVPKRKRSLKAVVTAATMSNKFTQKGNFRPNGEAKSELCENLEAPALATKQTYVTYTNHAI

Row | SMILES | EC50 ([1]; read-out: EC50) [µM] | Emax [2] [%] | EC50 ([1]; cho)
1 | O=C(Nc1cc(Cl)cc(Cl)c1)[C@@H]1[C@H](C(=O)O)[C@H]2C=C[C@@H]1C2 | – | – | Not Active
2 | CC1(C)[C@H](C(=O)Nc2cc(Cl)cc(Cl)c2)[C@@H]1C(=O)O | – | – | Not Active
3 | O=C(Nc1cc(Cl)cc(Cl)c1)[C@@H]1[C@H](C(=O)O)[C@@H]2C=C[C@H]1C2 | – | – | Not Active
4 | O=C(Nc1cc(Cl)cc(Cl)c1)[C@H]1CCCC[C@H]1c1nnn[nH]1 | > 10 | 152 | –
5 | CN(C)C(=O)[C@@H]1CCCC[C@@H]1C(=O)Nc1cc(Cl)cc(Cl)c1 | – | – | Not Active
6 | CCCNC(=O)[C@@H]1CCCC[C@@H]1C(=O)Nc1cc(Cl)cc(Cl)c1 | 9.6 | 57 | –
7 | O=C1[C@H]2CCCC[C@H]2C(=O)N1c1cc(Cl)cc(Cl)c1 | 3.3 | 152 | –
8 | O=C(Nc1cc(Cl)cc(Cl)c1)[C@H]1CC=CC[C@H]1C(=O)O | 2.7 | 150 | –
9 | O=C(Nc1cc(Cl)cc(Cl)c1)[C@H]1CCCC[C@H]1c1nsc(=O)[nH]1 | – | – | Not Active
10 | O=C(O)C1CCCN(C(=O)Nc2cc(Cl)cc(Cl)c2)C1 (stereo not given) | – | – | Not Active
11 | O=C(Nc1cc(Cl)cc(Cl)c1)[C@H]1CC[C@H]1C(=O)O (single isomer, unassigned) | – | – | Not Active
12 | NC(=O)[C@@H]1CC=CC[C@@H]1C(=O)Nc1cc(Cl)cc(Cl)c1 | 3.1 | 94 | –
13 | O=C(O)CCC(=O)Nc1cc(Cl)cc(Cl)c1 | – | – | Not Active
14 | O=C(O)[C@@H]1CCC[C@H](C(=O)Nc2cc(Cl)cc(Cl)c2)C1 | – | – | Not Active
15 | CC1=CC[C@H](C(=O)Nc2cc(Cl)cc(Cl)c2)[C@H](C(=O)O)C1 | – | – | Not Active
16 | N#C[C@@H]1CCCC[C@@H]1C(=O)Nc1cc(Cl)cc(Cl)c1 | 2 | 55 | –

The next lines start with the values.

Row | EC50 ([1]; read-out: EC50) [µM] | Emax [2] [%] | EC50 ([1]; cho) | SMILES
17 | > 10 | 39 | – | O=C(Nc1ccccc1)[C@H]1CCCC[C@H]1C(=O)O
18 | 2 | 138 | – | O=C(Nc1cc(F)cc(Cl)c1)[C@H]1CCCC[C@H]1C(=O)O
19 | – | – | Not Active | O=C(NN1CCOCC1)[C@H]1CCCC[C@H]1C(=O)O
20 | – | – | Not Active | Cc1nc(NC(=O)[C@H]2CCCC[C@H]2C(=O)O)nn1C
21 | – | – | Not Active | O=C(Nc1cc(Cl)cc(Cl)c1)[C@H]1CCCC[C@H]1C(=O)NC1CCCC1
22 | 0.95 | 104 | – | NC(=O)[C@@H]1CCCC[C@@H]1C(=O)Nc1cc(Cl)cc(Cl)c1
23 | 10 | 106 | – | CNC(=O)[C@@H]1CCCC[C@@H]1C(=O)Nc1cc(Cl)cc(Cl)c1
24 | 10 | 80 | – | O=C(Nc1cc(Cl)cc(Cl)c1)[C@H]1CCCC[C@H]1C(=O)NCC1CC1
25 | – | – | Not Active | O=C(Nc1ccc(F)c(F)c1)[C@H]1CCCC[C@H]1C(=O)O
26 | – | – | Not Active | O=C(Nc1cc(F)cc(F)c1)[C@H]1CCCC[C@H]1C(=O)O
27 | – | – | Not Active | Cc1ccc(NC(=O)[C@H]2CCCC[C@H]2C(=O)O)cc1C
28 | – | – | Not Active | O=C(NCc1ccccc1)[C@H]1CCCC[C@H]1C(=O)O
29 | 0.74 | 127 | – | O=C(Nc1cc(Cl)cc(Cl)c1)[C@H]1CCCC[C@H]1C(=O)O (relative stereo)
30 | – | – | Not Active | O=C(Nc1cc(Cl)cc(Cl)c1)[C@H]1CCCC[C@H]1C(=O)N1CCOCC1
31 | – | – | Not Active | O=C(Nc1cc(C(F)(F)F)cc(C(F)(F)F)c1)[C@H]1CCCC[C@H]1C(=O)O
32 | – | – | Not Active | Cc1cc(C)cc(NC(=O)[C@H]2CCCC[C@H]2C(=O)O)c1
33 | – | – | Not Active | O=C(NC1CCC1)[C@H]1CCCC[C@H]1C(=O)O
34 | – | – | Not Active | O=C(Nc1cc(Cl)cc(Cl)c1)[C@H]1CCCC[C@H]1C(=O)NC1CC1
35 | – | – | Not Active | O=C(Nc1cc(Cl)cc(Cl)c1)[C@H]1CCC[C@H]1C(=O)O
36 | – | – | Not Active | O=C(Nc1ccccn1)[C@H]1CCCC[C@H]1C(=O)O
37 | – | – | Not Active | O=C(Nc1cccc(Br)c1)[C@H]1CCCC[C@H]1C(=O)O
38 | – | – | Not Active | O=C(NC1CCCCC1)[C@H]1CCCC[C@H]1C(=O)O
